The text below walks through data of ChEMBL document CHEMBL1123243, “Studies on prodrugs. 5. Synthesis and antimicrobial activity of N-(oxoalkyl)norfloxacin derivatives” (J Med Chem, 1986).

Molecules are shown by their SMILES. A value given as a limit tells only on which side of the number the result lay.

For one series, the system named is Klebsiella pneumoniae. Put plainly: Compound was tested for antimicrobial activity against Klebsiella pneumonia IFO3512. Format: functional. The procedure, abridged:
(§1)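 Agar dilution on Mueller-Hinton agar with serial 2-fold dilutions; plate concentrations 0.006 to 100 µg/mL. Inoculum about 10^6 cfu/mL. Plates incubated at 37 °C for 18 h. MIC is the lowest concentration preventing visible growth.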

Series [1] relates to Escherichia coli. Put plainly: Compound was tested for antimicrobial activity against Escherichia coli KC-14. Format: functional. The procedure, abridged: as §1
Another series concerns Proteus vulgaris. Description: Compound was tested for antimicrobial activity against Proteus vulgaris OX-19. Format: functional. Put shortly: as §1
The test system of series [2] is Escherichia coli. Description: Compound was tested for antimicrobial activity in mice infected with Escherichia coli KC-14 after peroral administration. The format is functional. To be noted: po. The procedure, abridged: (§2)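 Male ddy mice (20 ± 2 g), groups of 10, were infected ip with 0.5 mL of bacteria at 10 or 100 times the 50% lethal dose. Compound was suspended in 0.5% sodium carboxymethyl cellulose and given orally 1 h postinfection. Survival was scored after 1 week.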

In a further series the test system is Pseudomonas aeruginosa. Put plainly: Compound was tested for antimicrobial activity against Pseudomonas aeruginosa PAO1. Format: functional. Put shortly:
as §1

For the next series, the system named is Bacillus subtilis. Put plainly: Compound was tested for antimicrobial activity against Bacillus subtilis ATCC 6633. The format is functional. Put shortly: as §1
The test system of a further series is Serratia marcescens. Put plainly: Compound was tested for antimicrobial activity against Serratia marcescens 16. The format is functional. Put shortly:
as §1

The subject of a further series is Staphylococcus aureus. Put plainly: Compound was tested for antimicrobial activity against Staphylococcus aureus FDA207PJC-1. Format: functional. Also noted: unit: µg/mL. The procedure, abridged: as §1
Series [3] deals with Mus musculus. Description: (§3) Serum concentration in mice, after oral administration at a dose of 100 mg/kg p.o. at 2 hr. Format: functional, organism-based. Also noted: dose 100 mg/kg. The procedure, abridged:
(§4)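 Mice were given compound orally as a suspension in 0.5% sodium carboxymethyl cellulose at 100 mg/kg (NFLX-equivalent dose). Animals were killed by bleeding at 0.5, 1.0, 2.0 and 4.0 h. Serum norfloxacin and parent compound were measured by HPLC.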

The test system of series [4] is Mus musculus. Description: Compound was tested for antimicrobial activity in mice infected with Escherichia coli KC-14, po. Format: functional. The procedure, abridged: as §2
The subject of series [5] is Mus musculus. Put plainly: Serum Levels in mice, after oral administration at a dose of 100 mg/kg p.o. at 5 hr. Format: functional, organism-based. Also noted: dose 100 mg/kg.
Series [6] relates to Mus musculus. Description: Serum Levels in mice, after oral administration at a dose of 100 mg/kg p.o. at 2 hr. Format: functional, organism-based. Also noted: dose 100 mg/kg. Put shortly:
as §4

Series [7] has as its system Mus musculus. Description: Serum concentration in mice, after oral administration at a dose of 100 mg/kg p.o. at 0.5 h. Also noted: dose 100 mg/kg. The format is functional, organism-based. Put shortly: as §4
The test system of series [8] is Mus musculus. Description: Serum concentration in mice, after oral administration at a dose of 100 mg/kg p.o. at 1 hr. Format: functional, organism-based. Also noted: dose 100 mg/kg. Put shortly:
as §4

Series [9] has as its system Mus musculus. Description: Serum Levels in mice, after oral administration at a dose of 100 mg/kg p.o. at 1 hr. Format: functional, organism-based. Also noted: dose 100 mg/kg. The procedure, abridged: as §4
Series [10] relates to Mus musculus. Put plainly: Serum concentration in mice, after oral administration at a dose of 50 mg/kg p.o. at 2 hr. Also noted: dose 50 mg/kg. The format is functional, organism-based.
Series [11] relates to Mus musculus. Description: Serum Levels in mice, after oral administration at a dose of 100 mg/kg p.o. at 0.5 h. Also noted: dose 100 mg/kg. Format: functional, organism-based. Put shortly:
as §4

In series [12] the test system is Mus musculus. Description: Serum concentration in mice, after oral administration at a dose of 100 mg/kg p.o. at 5 hr. The format is functional, organism-based. Also noted: dose 100 mg/kg.
Series [13] is described as follows: Compound was evaluated for area under curve doses in […] at 100 mg/kg po. The format is functional, organism-based. Also noted: dose 100 mg/kg.
For series [14], the system named is Mus musculus. Described as §3. Format: functional, organism-based. Also noted: dose 100 mg/kg. Put shortly:
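Compound was suspended in 0.5% sodium carboxymethyl cellulose and given orally to mice at 100 mg/kg, as a dose equivalent to 100 mg/kg NFLX. Mice were killed by bleeding at 0.5, 1.0, 2.0 and 4.0 h. Serum NFLX and parent compound were each measured by HPLC.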
This is another data set of the same source.

Series [15] is described as follows: Lethal dose was measured in rat after iv administration. To be noted: in vivo. Format: toxicity, organism-based. The procedure, abridged: (§5)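 Each compound was suspended in 0.5% cmc and given by the stated route. Deaths were counted within 1 week, and LD50 was calculated by the method of Weil.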
Series [16] relates to Mus musculus. Put plainly: Compound was tested for antimicrobial activity in mice infected with Staphylococcus aureus smith. po. Format: functional. The procedure, abridged:
(§6)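 Male ddy mice (20 ± 2 g, groups of 10) received an intraperitoneal inoculum of 0.5 mL bacterial dilution at 10 or 100 times the 50% lethal dose. Compound was suspended in 0.5% sodium carboxymethyl cellulose and given orally 1 h postinfection.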

Series [17] deals with Mus musculus. Description: Compound was tested for antimicrobial activity in mice infected with Pseudomonas aeruginosa E2,po. The format is functional. The procedure, abridged: as §6
Series [18] is described as follows: Lethal dose was measured in rat after oral administration. Format: toxicity, organism-based. To be noted: in vivo. The procedure, abridged:
as §5

The test system of series [19] is Mus musculus. Description: Compound was tested for antimicrobial activity in mice infected with Staphylococcus aureus smith, po. Format: functional. The procedure, abridged: as §2

One may read the ED50 as the dose at which the effect has come halfway, by size or by number of responders. As for `CCn1cc(C(=O)O)c(=O)c2cc(F)c(N3CCN(C(C)(C)C(C)=O)CC3)cc21`, the Activity in the series on Klebsiella pneumoniae was 0.39; with Escherichia coli [1] it was 3.13; with Proteus vulgaris, 1.56; in the series on Pseudomonas aeruginosa it was 6.25; in the series on Bacillus subtilis, 0.39; with Serratia marcescens, 6.25. The Activity in the series with Staphylococcus aureus turned out to be 0.78. Further, in the series with Escherichia coli [2], the ED50 was 6.06 mg/kg.
Turning to `CCn1cc(C(=O)O)c(=O)c2cc(F)c(N3CCN(CC(C)O)CC3)cc21` (stereo not given), the Serum concentration in the series with Mus musculus [3] came to 6.93 µg/mL; in the series with Mus musculus [7] it was 19.5 µg/mL; in the series on Mus musculus [8], 20.2 µg/mL; with Mus musculus [10], 4.48 µg/mL; in the series on Mus musculus [12], 2.82 µg/mL. Also, the Activity in the series on Klebsiella pneumoniae is reported as 0.2; in the series on Escherichia coli [1], 0.78; in the series with Proteus vulgaris, 0.78; with Pseudomonas aeruginosa it was 6.25; in the series on Bacillus subtilis, 0.78; in the series on Serratia marcescens, 3.12. The compound also yielded an Activity in the series with Staphylococcus aureus of 0.39. The ED50 came to 3.5 mg/kg with Mus musculus [4] and 3.9 mg/kg in the series on Escherichia coli [2]. Further, the Serum level in the series on Mus musculus [5] was 2.21; in the series on Mus musculus [6], 11.8 µg/mL; with Mus musculus [9] it was 27.1; with Mus musculus [11], 13.6 µg/mL.
For `CCn1cc(C(=O)O)c(=O)c2cc(F)c(N3CCN(CCC(C)=O)CC3)cc21`, the Activity with Klebsiella pneumoniae is 0.2; in the series on Escherichia coli [1], 0.78; in the series with Proteus vulgaris, 0.2; in the series with Pseudomonas aeruginosa it was 0.78; with Bacillus subtilis, 0.39; with Serratia marcescens, 0.78. In the series on Staphylococcus aureus, this compound yielded an Activity of 0.78. In series [13], this compound came in with an AUC of 12.9. In the series on Escherichia coli [2], this compound showed an ED50 of 2.34 mg/kg. Besides, the Serum concentration was determined as 2.22 µg/mL in the series on Mus musculus [14], 7.06 µg/mL in the series with Mus musculus [7], 3.55 µg/mL in the series with Mus musculus [8] and 1.18 µg/mL in the series on Mus musculus [12].
On to `CCn1cc(C(=O)O)c(=O)c2cc(F)c(N3CCN(CC(=O)c4ccccc4)CC3)cc21`, for which the Activity in the series with Klebsiella pneumoniae is 0.78; in the series with Escherichia coli [1] it was 0.78; in the series with Proteus vulgaris, 0.39; in the series with Pseudomonas aeruginosa, 1.56; with Bacillus subtilis it was 0.78; in the series on Serratia marcescens it was 1.56. Moreover, in the series on Staphylococcus aureus, the Activity came out at 0.78. Moreover, the ED50 in the series on Escherichia coli [2] was more than 7.5 mg/kg.
For orientation: LD50 means the dose expected to kill half of the subjects tested. For `CCn1cc(C(=O)O)c(=O)c2cc(F)c(N3CCNCC3)cc21` [NORFLOXACIN], the Activity in the series with Klebsiella pneumoniae is 0.2; in the series with Escherichia coli [1], 0.39; with Proteus vulgaris, 0.2; in the series with Pseudomonas aeruginosa, 0.78; with Bacillus subtilis, 0.39; in the series with Serratia marcescens, 0.78. In addition, the Activity in the series with Staphylococcus aureus amounted to 0.39. Also, the LD50 in series [15] is 314 mg/kg. The ED50 in the series on Escherichia coli [2] worked out at 4.38 mg/kg; in the series with Mus musculus [16], 36.4 mg/kg; with Mus musculus [17] it was 59 mg/kg.
`CCn1cc(C(=O)O)c(=O)c2cc(F)c(N3CCN(CC(C)=O)CC3)cc21`: the Activity is 0.2 in the series with Klebsiella pneumoniae; 1.56 in the series with Escherichia coli [1]; 0.78 with Proteus vulgaris; 6.25 with Pseudomonas aeruginosa; 0.39 in the series with Bacillus subtilis; 6.25 with Serratia marcescens. Further, the Activity with Staphylococcus aureus worked out at 0.39. For the same compound, the LD50 is more than 4000 mg/kg in series [18] and 684 mg/kg in [15]. Besides, the ED50 is 0.95 mg/kg in the series with Escherichia coli [2], 12.6 mg/kg with Mus musculus [19] and 18.5 mg/kg in the series on Mus musculus [17]. Also, the Serum concentration with Mus musculus [14] amounted to 2.69 µg/mL; with Mus musculus [7], 23.6 µg/mL; with Mus musculus [8], 7.29 µg/mL; in the series on Mus musculus [10], 8.88 µg/mL; in the series on Mus musculus [12], 0.46 µg/mL.
For `CCn1cc(C(=O)O)c(=O)c2cc(F)c(N3CCN(CC(=O)C(C)(C)C)CC3)cc21`, the Activity is 0.78 with Klebsiella pneumoniae; 12.5 with Escherichia coli [1]; 3.13 in the series on Proteus vulgaris; 50 in the series on Pseudomonas aeruginosa; 0.78 in the series on Bacillus subtilis; less than 100 in the series with Serratia marcescens. Moreover, the Activity with Staphylococcus aureus turned out to be 0.78. For the same compound, it took a dose of 7.13 mg/kg to reach the 50% effect level with Escherichia coli [2] (ED50). The Serum concentration with Mus musculus [14] is 9.4 µg/mL; in the series with Mus musculus [7], 19.6 µg/mL; with Mus musculus [8] it was 15.4 µg/mL; with Mus musculus [12], 6.73 µg/mL.
Regarding `CCn1cc(C(=O)O)c(=O)c2cc(F)c(N3CCN(C(C)C(C)=O)CC3)cc21` (stereo not given), the Activity in the series on Klebsiella pneumoniae is recorded as 0.78; with Escherichia coli [1], 3.13; in the series on Proteus vulgaris, 1.56; in the series with Pseudomonas aeruginosa, 12.5; with Bacillus subtilis, 0.78; in the series with Serratia marcescens it was 12.5. Further, the Activity with Staphylococcus aureus is 0.78. In the series with Escherichia coli [2], this compound registered an ED50 of 3.53 mg/kg.
